The source made the active and inactive calls.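 The calls were made as follows: active = fold change inhibition above 1.5; inactive = the rest.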
test system: GAL4DBD-VP16 transactivation domain fusion (Human herpesvirus 1 VP16); test: inhibition of VP16-driven luciferase reporter – cell-based, luminescence, HEK293T, powder samples, counter-screen for RORA inverse agonist project, late-stage follow-up (AID 463148); details: HEK293T GAL4-VP16 UAS-luciferase, 18-24 h, at 10 µM, active compounds read high
Outline: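 Assay system: HEK293T cells expressing GAL4DBD-VP16 fusion plus 5xGAL4 UAS-luciferase reporter. Dosing: single nominal compound concentration of 10 µM. Schedule: 24 h bulk transfection before replating, then 20 h compound exposure. Detection: luciferase luminescence. Read-out basis: fold change relative to DMSO wells. Controls: DMSO vehicle wells. Repeats: mean of six replicates.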

fold change inhibition | Compound
1.68 | O=C(Nc1ccc(C(O)(C(F)(F)F)C(F)(F)F)cc1)c1ccc(F)cc1F
1.05 (inactive) | O=C(Nc1ccc(C(O)(C(F)(F)F)C(F)(F)F)cc1)c1c(F)cccc1F

Continued, compound first:

Compound | fold change inhibition
O=S(=O)(Nc1ccc(C(O)(C(F)(F)F)C(F)(F)F)cc1)c1cccs1 | 0.97 (inactive)
O=C(Nc1ccc(C(O)(C(F)(F)F)C(F)(F)F)cc1)c1ccccc1C(F)(F)F | 0.941 (inactive)
O=C(Nc1ccc(C(O)(C(F)(F)F)C(F)(F)F)cc1)c1ccc(F)cc1Cl | 1.01 (inactive)
O=C(Nc1ccc(C(O)(C(F)(F)F)C(F)(F)F)cc1)c1ccc(Cl)cc1 | 1.27 (inactive)
